# Laboratory results reported in PMC3142331 (Molecular cell, 2011).
# What was measured:
# Mce-V372Y/C383Y = Mce-V372Y/C383Y (Mus musculus, UniProt O55236, C383Y/V372Y); test: fluorescence polarization binding; conditions: pH 7.0, 23°C
# Mce F367N = test: fluorescence polarization binding; parameters: species or system mouse; conditions: pH 7.0, 23°C; versus wild-type
# Outline: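 N-terminally fluorescein-labelled 11-aa CTD peptide (phosphorylated at central Ser2 and Ser5) was titrated with increasing concentrations of E. coli-expressed recombinant Mce protein, wild-type or mutant. Polarization was read at 23°C, pH 7.0, and Kd was derived from the binding curves. Three independent experiments were run in triplicate; error is one standard deviation.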
# Chain of Mce-V372Y/C383Y (O55236 227-567 V372Y/C383Y): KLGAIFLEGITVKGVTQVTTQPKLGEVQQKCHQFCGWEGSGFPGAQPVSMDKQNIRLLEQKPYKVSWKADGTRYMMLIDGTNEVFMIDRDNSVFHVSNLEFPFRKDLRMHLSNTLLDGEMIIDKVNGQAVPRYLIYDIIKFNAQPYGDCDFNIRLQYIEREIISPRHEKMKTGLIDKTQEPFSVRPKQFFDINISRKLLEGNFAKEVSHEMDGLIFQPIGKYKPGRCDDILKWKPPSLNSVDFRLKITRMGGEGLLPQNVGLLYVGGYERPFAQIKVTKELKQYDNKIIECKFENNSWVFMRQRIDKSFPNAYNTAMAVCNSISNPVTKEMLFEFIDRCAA
structure (smiles),measurement,setting,value
C[C@@H](O)[C@H](NC(=O)[C@@H]1CCCN1C(=O)[C@H](CO)NC(=O)c1ccc2c(c1)C(=O)OC21c2ccc(O)cc2Oc2cc(O)ccc21)C(=O)N[C@@H](COP(=O)(O)O)C(=O)N1CCC[C@H]1C(=O)N[C@@H](CO)C(=O)N[C@@H](Cc1ccc(O)cc1)C(=O)N[C@@H](COP(=O)(O)O)C(=O)N1CCC[C@H]1C(=O)N[C@H](C(=O)N[C@@H](CO)C(=O)O)[C@@H](C)O [Fluor-S2P3T4S5PP6S7Y1S2PP3T4S5],increase in Kd compared to wild-type Mce,Mce-V372Y/C383Y,4 fold
same,effect of mutation on binding,Mce F367N,No effect in binding was observed
